Data: ChEMBL document CHEMBL3739417, “Synthesis and biological evaluation of novel 4,5-disubstituted 2H-1,2,3-triazoles as cis-constrained analogues of combretastatin A-4” (2015)
Active and inactive are the calls of the source. The calls are words filed in the database; no cut-off is given here.

Experiments:
[1] = Inhibition of colony formation in rat 9LSF cells after 24 hrs by crystal violet staining; format: functional; conditions: read-out: LD50 (the source's name)
Outline: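 9LSF rat gliosarcoma cells exposed for 24 hours at 1 nM, 3 nM, 10 nM, 30 nM, 100 nM, 1 μM or 10 μM. Then trypsinized, counted, seeded in triplicate and incubated at 37°C until colonies exceeded 50 cells. Flasks with fewer than 50,000 cells got 50,000 lethally irradiated A549 feeder cells first. Colonies fixed, crystal violet-stained and counted. LD50 from four-parameter logistic fit, mean ± SEM of 3 independent experiments.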

[2] = Cell cycle arrest in rat 9LSF cells assessed as accumulation at G2/M phase at 50 nM after 24 hrs by propidium iodide based flow cytometry; format: functional
Outline: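 9LSF rat gliosarcoma cells were exposed to 50 nM compound for 24 h alongside untreated controls. Cells were then trypsinized, counted, rinsed in PBS and fixed in ice-cold 70% EtOH/PBS at 10⁶ cells/mL, then held at 4°C. For analysis, 10⁶ cells were pelleted, rinsed three times in PBS and resuspended in 1 mL PBS with 1 µL PI (12.5 mg/mL stock in DMSO). The G2/M fraction was read by flow cytometry.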

In the case of `COc1ccc(-c2n[nH]nc2-c2cc(OC)c(OC)c(OC)c2)cc1O`, the CC50 [1] is reported as 7.5 nM and the Activity [2] is reported as “Active”.
